Experimental data as given in ChEMBL document CHEMBL1152330, “Cytotoxic triterpenoid alkaloids from Buxus microphylla” (J Nat Prod, 2009).

What was measured:
[1] = system: HepG2; test: Cytotoxicity against human HepG2 cells after 72 hrs by MTT assay; type: functional, cell-based; conditions: HepG2, 72 h
Procedure, shortened: (§1)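 Cells grown in RPMI-1640 with 10% heat-inactivated bovine serum, L-glutamine, penicillin/streptomycin and 10 mM HEPES pH 7.4, at 37 °C, 5% CO2. Seeded, allowed to adhere 24 h, then exposed at 0.01–100 µg/mL (tenfold steps) for 72 h, triplicate wells. MTT 4 h, SDS–isobutanol–HCl solubilization 12–20 h. OD 570 nm versus DMSO controls. IC50 by LOGIT.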

[2] = system: K562; test: Cytotoxicity against human K562 cells after 72 hrs by MTT assay; type: functional, cell-based; conditions: K562, 72 h; procedure, shortened: as §1

SMILES | IC50 [1] | IC50 [2]
C/C=C1/C(=O)C[C@@]2(C)[C@@H]3CCC4C(C)(C)[C@@H](NC)CC[C@@]45C[C@@]35CC[C@]12C (stereo partly specified) | > 100 µM | 1.7 µM
C=C1C2CC[C@@H]3[C@]4(CC[C@]5(C)/C(=C\C)C(=O)C[C@@]35C)C[C@]24CC[C@@H]1NC (stereo partly specified) [BIXMICROPHYLLINE B] | 0.78 µM | 0.37 µM
C=C1C2CC[C@@H]3[C@]4(CC[C@]5(C)[C@@H](C(C)=O)[C@H](O)C[C@@]35C)C[C@]24CC[C@@H]1N(C)C (stereo partly specified) [BUXIPPINE K] | 57.1 µM | 35.3 µM
C[C@@H]([C@H]1[C@H](OC(=O)c2ccccc2)C[C@@]2(C)[C@@H]3CCC4[C@@]5(CC[C@H](NC(=O)c6ccccc6)[C@@]4(C)CO)C[C@@]35CC[C@]12C)N(C)C (stereo partly specified) [BUXMICROPHYLLINE E] | 39.7 µM | > 100 µM
CC(C)C(=O)N[C@H]1CC[C@]23C[C@]24CC[C@]2(C)[C@@H]([C@H](C)N(C)C)[C@H](OC(=O)c5ccccc5)C[C@@]2(C)[C@@H]4C=CC3[C@]1(C)CO (stereo partly specified) [BUXMICROPHYLLINE F] | 20.1 µM | 2.95 µM
COc1ccc(/C=C/C(=O)N[C@H]2CC[C@]34C[C@]35CC[C@]3(C)[C@@H]([C@H](C)N(C)C)[C@H](O)C[C@@]3(C)[C@@H]5CCC4[C@]2(C)CO)cc1O (stereo partly specified) [BUXMICROPHYLLINE G] | 0.89 µM | 4.44 µM
C=C1C2CC[C@@H]3[C@]4(CC[C@]5(C)[C@@H](C(C)=O)[C@H](O)C[C@@]35C)C[C@]24CC[C@@H]1NC (stereo partly specified) [CYCLOMICROBUXININE] | > 100 µM | > 100 µM
C/C=C1\C(=O)C[C@@]2(C)[C@@H]3CCC4C(C)(C)[C@@H](NC)CC[C@@]45C[C@@]35CC[C@]12C (stereo partly specified) [Z-buxenone] | 14.9 µM | 5.61 µM
